One may read the logD as the decadic logarithm of the distribution of all forms, ionised or not, between an organic phase and buffer at a given pH. Low readings indicate a more hydrophilic compound, high ones a more lipophilic compound. As usually defined, the solubility is the dissolved amount per volume that the medium holds. Low readings indicate a poorly soluble substance, high ones a readily soluble substance.

This note sets out measurements from ChEMBL document CHEMBL1649070, “Virtual screening identification of nonfolate compounds, including a CNS drug, as antiparasitic agents inhibiting pteridine reductase” (J Med Chem, 2011).

In brackets after ≈: the same amount, converted by molar mass. Activity calls are given as the source filed them. The calls are words filed in the database; no cut-off is given here.

The test system of one series is Leishmania major. Put plainly: Antileishmanial activity against Leishmania major MHOM/SU/73/5-ASKH assessed as growth by Alamar blue assay. The series is classed as functional. As to conditions: read-out: ED50 (the source's name). The method, boiled down: (§1)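 Promastigotes cultured in SDM-79, pH 7.3, with 15% heat-inactivated FCS at 28 C under 5% CO2, then seeded at 1 × 10^6 parasites/mL. DMSO dilutions in medium tested from 100 μg/mL downward, DMSO <1% final. After 72 h at 28 C, Alamar Blue added for 4 h; fluorescence at ex 530 / em 590 nm. Untreated cultures set as 100%. ED50 by linear interpolation; three independent experiments, each in duplicate.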
(The colour change of resazurin is a common sign of viable cells or microbes.)
In the case of `O=C(CCCl)Nc1nnc(CCCl)s1`, the EC50 is 22.1 µg/mL (≈ 87 µM).

In a further series the test system is Leishmania mexicana. Description: Antileishmanial activity against Leishmania mexicana MHOM/BZ/84/BEL46 assessed as growth by Alamar blue assay. The series is classed as functional. As to conditions: read-out: ED50 (the source's name). The method, boiled down: as §1
On to `Nc1nc2ccc(OC(F)(F)F)cc2s1` [RILUZOLE], for which the EC50 came to 30.8 µg/mL (≈ 132 µM).

Consider `O=C(CCCl)Nc1nnc(CCCl)s1`, for which the EC50 amounted to 10.1 µg/mL (≈ 39.7 µM).

Test system in a further series: not listed separately
Put plainly: Cytotoxicity against human MRC5 cells after 72 hrs by Alamar blue assay. As to conditions: read-out: ED50. The series is classed as cell-based.
Regarding `Nc1nnc(CCC(=O)c2cccs2)s1`, the CC50 at 72 h came to 34.4 µg/mL (≈ 144 µM).

For the molecule `Nc1nnc(-c2cc(=O)c3ccccc3o2)s1`, the CC50 at 72 h stood at 43 µg/mL (≈ 175 µM).

Take `Nc1nc2ccc(OC(F)(F)F)cc2s1` [RILUZOLE]: the CC50 at 72 h turned out to be 27.9 µg/mL (≈ 119 µM).

Regarding `O=C(CCCl)Nc1nnc(CCCl)s1`, the CC50 at 72 h was found to be 4.18 µg/mL (≈ 16.4 µM).

Test system in another series: not listed separately
Description: Lipophilicity, log D of the compound in octanol buffer at pH 7.4. The series is classed as physicochemical.
Settings: not given
As for `Nc1nnc(CCC(=O)c2cccs2)s1`, the logD was found to be 1.11.

In turn, `Nc1nnc(-c2cc(=O)c3ccccc3o2)s1` had a logD of 1.4.

The molecule `Nc1nnc(-c2cnccc2N)s1` registered a logD of 1.44.

The test system of another series is Leishmania major. Description: Antileishmanial activity against Leishmania major MHOM/SU/73/5-ASKH assessed as growth at 50 ug/ml by Alamar blue assay. The series is classed as functional.
Settings: not given
The method, boiled down: (§2)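 Promastigotes grown in SDM-79, pH 7.3, with 15% heat-inactivated FCS at 28 C in 5% CO2, then seeded at 1 × 10^6 parasites/mL. Each compound tested alone at 50 μg/mL in duplicate as a control for the combination experiments; DMSO below 1% final. After 72 h at 28 C, Alamar Blue added for 4 h; fluorescence read at ex 530 / em 590 nm. Growth expressed as percentage of untreated cultures.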
As to `Nc1nnc(CCC(=O)c2cccs2)s1`, the growth, % of control at 50 µg/mL was determined as 85.1%.

As to `Nc1nnc(-c2cc(=O)c3ccccc3o2)s1`, the growth, % of control at 50 µg/mL stood at 76%.

Regarding `Nc1nc2ccc(OC(F)(F)F)cc2s1` [RILUZOLE], the growth, % of control at 50 µg/mL was found to be 102%.

Consider `O=C(CCCl)Nc1nnc(CCCl)s1`, for which the growth, % of control at 50 µg/mL is 7.1%.

As to `Nc1nnc(-c2cnccc2N)s1`, the growth, % of control at 50 µg/mL amounted to 106%.

Turning to `Nc1nnc(-c2ccc3[nH]nnc3c2)s1`, the growth, % of control at 50 µg/mL is 83.5%.

The next series has as its target T1, Pteridine reductase 1 (Leishmania major) (UniProt Q01782).
T1 sequence (whole entry): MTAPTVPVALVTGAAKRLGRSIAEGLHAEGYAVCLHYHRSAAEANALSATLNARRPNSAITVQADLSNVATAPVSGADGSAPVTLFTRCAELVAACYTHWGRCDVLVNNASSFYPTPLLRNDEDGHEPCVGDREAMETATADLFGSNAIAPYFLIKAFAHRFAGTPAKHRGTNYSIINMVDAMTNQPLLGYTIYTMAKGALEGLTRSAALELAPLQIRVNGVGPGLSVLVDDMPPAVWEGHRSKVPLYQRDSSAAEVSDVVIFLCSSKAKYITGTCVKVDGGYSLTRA
Put plainly: Inhibition of Leishmania major PTR1 at 5 uM.
Settings: not given
The method, boiled down: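 Compounds dissolved in DMSO and screened at a single 5 μM concentration; DMSO kept below 1%. Measurements run in triplicate.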
For the molecule `Nc1nnc(CCC(=O)c2cccs2)s1`, the inhibition entry was “inactive”.

In the case of `Nc1nnc(-c2cc(=O)c3ccccc3o2)s1`, the inhibition entry is “inactive”.

For `O=C(CCCl)Nc1nnc(CCCl)s1`, the inhibition entry was “inactive”.

Regarding `Nc1nnc(-c2cnccc2N)s1`, the inhibition entry is “inactive”.

Regarding `Nc1nnc(-c2ccc3[nH]nnc3c2)s1`, the inhibition entry is “inactive”.

The next series deals with Leishmania major. Description: Antileishmanial activity against Leishmania major MHOM/SU/73/5-ASKH assessed as growth at 50 ug/ml by Alamar blue assay in presence of pyrimethamine; 5-(4-chlorophenyl)-6-ethylpyrimidine-2,4-diamine DHFR inhibitor; values are per cent of control.
Settings: not given
On to `Nc1nnc(CCC(=O)c2cccs2)s1`, for which the growth, % of control at 50 µg/mL is 17.5%.

Consider `Nc1nnc(-c2cc(=O)c3ccccc3o2)s1`, for which the growth, % of control at 50 µg/mL was found to be 14.6%.

Consider `Nc1nc2ccc(OC(F)(F)F)cc2s1` [RILUZOLE], for which the growth, % of control at 50 µg/mL is 22.9%.

Turning to `O=C(CCCl)Nc1nnc(CCCl)s1`, the growth, % of control at 50 µg/mL is 4.1%.

Regarding `Nc1nnc(-c2cnccc2N)s1`, the growth, % of control at 50 µg/mL was determined as 38%.

Regarding `Nc1nnc(-c2ccc3[nH]nnc3c2)s1`, the growth, % of control at 50 µg/mL was determined as 40.9%.

Test system in a further series: not listed separately
Put plainly: Cytotoxicity against human MRC5 cells at 100 ug/ml after 72 hrs by Alamar blue assay. The series is classed as cell-based. As to conditions: at 100 µg/mL, read-out: INH.
Regarding `Nc1nnc(-c2cnccc2N)s1`, the cytotoxicity at 72 h, 100 ug/ml is 10%.

A further series has as its target T2, Dihydrofolate reductase (Homo sapiens) (UniProt P00374).
T2 sequence (whole entry): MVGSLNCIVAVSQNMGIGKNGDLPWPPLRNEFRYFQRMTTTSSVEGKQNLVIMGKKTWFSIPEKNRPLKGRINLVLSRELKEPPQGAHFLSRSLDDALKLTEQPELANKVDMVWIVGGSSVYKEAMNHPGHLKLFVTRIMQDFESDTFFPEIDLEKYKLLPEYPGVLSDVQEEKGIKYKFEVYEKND
Description: Inhibition of human DHFR at 1 mM.
Settings: not given
The method, boiled down: (§3)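 NADPH oxidation followed at 340 nm. Compounds in DMSO, screened at a single concentration between 25 μM and 1 mM. Measurements run in triplicate.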
For the molecule `Nc1nncs1`, the inhibition entry is “inactive”.

The next series deals with T2, Dihydrofolate reductase (Homo sapiens). Put plainly: Inhibition of human DHFR at 25 uM.
Settings: not given
The method, boiled down: as §3
Take `Nc1nc2ccc([N+](=O)[O-])cc2s1`: the inhibition result is “inactive”.

Test system in the next series: not listed separately
Description: Solubility of the compound at pH 7.4. The series is classed as physicochemical. Conditions: buffer.
Turning to `Nc1nnc(CCC(=O)c2cccs2)s1`, the concentration in solution (solubility) came to 1200 µM (≈ 287 µg/mL).

`Nc1nnc(-c2cc(=O)c3ccccc3o2)s1`: the solubility stood at 730 µM (≈ 179 µg/mL).

Take `Nc1nnc(-c2cnccc2N)s1`: the concentration in solution (solubility) came to 1700 µM (≈ 328 µg/mL).

The next series has as its target T2, Dihydrofolate reductase (Homo sapiens). Put plainly: Inhibition of human DHFR at 100 uM.
Settings: not given
The method, boiled down: as §3
`Cn1ncc2cc(N)ccc21`: the inhibition entry was “inactive”.

In the next series the test system is Leishmania mexicana. Description: Antileishmanial activity against Leishmania mexicana MHOM/BZ/84/BEL46 assessed as growth at 50 ug/ml by Alamar blue assay in presence of pyrimethamine; 5-(4-chlorophenyl)-6-ethylpyrimidine-2,4-diamine DHFR inhibitor; values are per cent of control.
Settings: not given
For `Nc1nnc(CCC(=O)c2cccs2)s1`, the growth, % of control at 50 µg/mL was 27.3%.

As to `Nc1nnc(-c2cc(=O)c3ccccc3o2)s1`, the growth, % of control at 50 µg/mL turned out to be 35.1%.

In the case of `Nc1nc2ccc(OC(F)(F)F)cc2s1` [RILUZOLE], the growth, % of control at 50 µg/mL amounted to 15.1%.

As to `O=C(CCCl)Nc1nnc(CCCl)s1`, the growth, % of control at 50 µg/mL stood at 3.5%.

For `Nc1nnc(-c2cnccc2N)s1`, the growth, % of control at 50 µg/mL stood at 15.6%.

As for `Nc1nnc(-c2ccc3[nH]nnc3c2)s1`, the growth, % of control at 50 µg/mL turned out to be 18.2%.

The next series addresses Bifunctional dihydrofolate reductase-thymidylate synthase (Leishmania major) (UniProt P07382). Put plainly: Inhibition of Leishmania major DHFR at 25 uM.
Settings: not given
The method, boiled down:
as §3
Consider `Nc1nc2ccc([N+](=O)[O-])cc2s1`, for which the inhibition entry was “inactive”.

The next series has the same target. Put plainly: Inhibition of Leishmania major DHFR at 1 mM.
Settings: not given
The method, boiled down: as §3
On to `Nc1nc2ccc(OC(F)(F)F)cc2s1` [RILUZOLE], for which the inhibition entry was “inactive”.

The target in the next series is T2, Dihydrofolate reductase (Homo sapiens). Description: Inhibition of human DHFR at 50 uM.
Settings: not given
The method, boiled down: as §3
Take `Nc1nnc(-c2cc(=O)c3ccccc3o2)s1`: the inhibition result is “inactive”.

`Nc1nnc(-c2cnccc2N)s1`: the inhibition result was “inactive”.

Regarding `Nc1nnc(-c2ccc3[nH]nnc3c2)s1`, the inhibition entry was “inactive”.

For another series, the target named is Bifunctional dihydrofolate reductase-thymidylate synthase (Leishmania major) (UniProt P07382). Put plainly: Inhibition of Leishmania major DHFR at 50 uM.
Sequence of Bifunctional dihydrofolate reductase-thymidylate synthase (Leishmania major) (P07382 whole entry, looked up): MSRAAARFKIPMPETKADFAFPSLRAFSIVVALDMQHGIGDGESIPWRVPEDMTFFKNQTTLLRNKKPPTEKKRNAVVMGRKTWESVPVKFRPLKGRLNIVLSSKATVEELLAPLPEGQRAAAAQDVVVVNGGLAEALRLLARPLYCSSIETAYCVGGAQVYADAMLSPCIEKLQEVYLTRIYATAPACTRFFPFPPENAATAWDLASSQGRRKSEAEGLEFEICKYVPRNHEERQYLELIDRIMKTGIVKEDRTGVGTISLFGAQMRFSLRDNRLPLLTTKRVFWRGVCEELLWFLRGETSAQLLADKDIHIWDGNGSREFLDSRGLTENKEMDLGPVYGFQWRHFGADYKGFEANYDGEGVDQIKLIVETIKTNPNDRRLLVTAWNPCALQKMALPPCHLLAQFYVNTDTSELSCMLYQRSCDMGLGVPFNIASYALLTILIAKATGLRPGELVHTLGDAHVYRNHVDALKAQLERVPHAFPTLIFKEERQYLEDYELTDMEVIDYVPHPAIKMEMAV
Settings: not given
The method, boiled down:
as §3
Consider `Cn1ncc2cc(N)ccc21`, for which the inhibition result was “inactive”.

For `O=C(CCCl)Nc1nnc(CCCl)s1`, the inhibition entry is “inactive”.

As to `Nc1nnc(-c2cnccc2N)s1`, the inhibition entry was “inactive”.

In the case of `Nc1nnc(-c2ccc3[nH]nnc3c2)s1`, the inhibition entry is “inactive”.

Another series concerns Leishmania mexicana. Description: Antileishmanial activity against Leishmania mexicana MHOM/BZ/84/BEL46 assessed as growth at 50 ug/ml by Alamar blue assay. The series is classed as functional.
Settings: not given
The method, boiled down:
as §2
As to `Nc1nnc(CCC(=O)c2cccs2)s1`, the growth, % of control at 50 µg/mL was determined as 96.9%.

For the molecule `Nc1nnc(-c2cc(=O)c3ccccc3o2)s1`, the growth, % of control at 50 µg/mL amounted to 132%.

As for `Nc1nc2ccc(OC(F)(F)F)cc2s1` [RILUZOLE], the growth, % of control at 50 µg/mL was 21.5%.

Regarding `O=C(CCCl)Nc1nnc(CCCl)s1`, the growth, % of control at 50 µg/mL came out at 4.7%.

`Nc1nnc(-c2cnccc2N)s1`: the growth, % of control at 50 µg/mL worked out at 112%.

`Nc1nnc(-c2ccc3[nH]nnc3c2)s1`: the growth, % of control at 50 µg/mL is 112%.
